Source: ChEMBL document CHEMBL1153592, “1,8-Naphthyridine-3-carboxamide derivatives with anticancer and anti-inflammatory activity” (Eur J Med Chem, 2009)
Activity calls are given as the source filed them. The calls are words filed in the database; no cut-off is given here.

Legend:
PA-1 [1] = assay: Cytotoxicity against human PA1 cells at 10 uM after 72 hrs by MTT assay; assay type: functional, cell-based
Outline: (§1)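 Three-day MTT screen with 5000–10,000 cells/well and 72 h compound exposure at the top screening concentration. After 3 h of MTT uptake, lysis with 10% SDS–0.01 N HCl, then A540 read after 1 h. % cytotoxicity = (1 − X/R1)×100, where X is treated minus blank absorbance and R1 is untreated control absorbance.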

DU-145 [2] = assay: Cytotoxicity against human DU145 cells at 10 uM after 72 hrs by MTT assay; assay type: functional, cell-based; outline: as §1
KB [3] = assay: Cytotoxicity against human KB cells at 10 uM after 72 hrs by MTT assay; assay type: functional, cell-based; outline: as §1
SW-620 [4] = assay: Cytotoxicity against human SW620 cells at 10 uM after 72 hrs by MTT assay; assay type: functional, cell-based; outline: as §1
HBL-100 [5] = assay: Cytotoxicity against human HBL100 cells at 10 uM after 72 hrs by MTT assay; assay type: functional, cell-based; outline: as §1
A549 [6] = assay: Cytotoxicity against human A549 cells at 10 uM after 72 hrs by MTT assay; assay type: functional, cell-based; outline: as §1
MIA PaCa-2 [7] = assay: Cytotoxicity against human MIAPaCa2 cells at 10 uM after 72 hrs by MTT assay; assay type: functional, cell-based; outline: as §1
K562 [8] = assay: Cytotoxicity against human K562 cells at 10 uM after 72 hrs by MTT assay; assay type: functional, cell-based; outline: as §1
ECV-304 [9] = assay: Cytotoxicity against human ECV304 cells at 10 uM after 72 hrs by MTT assay; assay type: functional, cell-based; outline: as §1
[10] = Cytotoxicity against mouse NIH/3T3 cells at 10 uM after 72 hrs by MTT assay; assay type: cell-based; settings: nih3t3, 72 h; outline: as §1
PA-1 [11] = assay: Cytotoxicity against human PA1 cells after 72 hrs by MTT assay; assay type: functional, cell-based; settings: PA-1, 72 h
DU-145 [12] = assay: Cytotoxicity against human DU145 cells after 72 hrs by MTT assay; assay type: functional, cell-based; settings: DU-145, 72 h
KB [13] = assay: Cytotoxicity against human KB cells after 72 hrs by MTT assay; assay type: functional, cell-based
SW-620 [14] = assay: Cytotoxicity against human SW620 cells after 72 hrs by MTT assay; assay type: functional, cell-based; settings: SW-620, 72 h
HBL-100 [15] = assay: Cytotoxicity against human HBL100 cells after 72 hrs by MTT assay; assay type: functional, cell-based; settings: HBL-100, 72 h
A549 [16] = assay: Cytotoxicity against human A549 cells after 72 hrs by MTT assay; assay type: functional, cell-based; settings: A549, 72 h
MIA PaCa-2 [17] = assay: Cytotoxicity against human MIAPaCa2 cells after 72 hrs by MTT assay; assay type: functional, cell-based; settings: MIA PaCa-2, 72 h
K562 [18] = assay: Cytotoxicity against human K562 cells after 72 hrs by MTT assay; assay type: functional, cell-based; settings: K562, 72 h
ECV-304 [19] = assay: Cytotoxicity against human ECV304 cells after 72 hrs by MTT assay; assay type: functional, cell-based; settings: Homo sapiens, ECV-304, 72 h; read-out: IC50
[20] = Cytotoxicity against mouse NIH/3T3 cells after 72 hrs by MTT assay; assay type: cell-based, NIH3T3
[21] = Antiinflammatory activity in C57BL/6 mouse DC assessed as inhibition of LPS-induced IL1-beta production at 1 ug/ml after 24 hrs by ELISA; assay type: functional
Outline: (§2)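 Dendritic cells grown from femoral bone marrow of 8–12-week-old C57BL/6 mice in RPMI-1640 with 10% FBS and 20 ng/ml rmGM-CSF at 37 °C, 5% CO2. Day-6 immature DCs were stimulated with 10 ng/ml LPS plus compound for 24 h. Supernatant cytokine/chemokine measured by ELISA (pg/ml); % change = (B−A)/A×100, versus LPS-stimulated DCs alone.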

[22] = Antiinflammatory activity in C57BL/6 mouse DC assessed as inhibition of LPS-induced IL1-beta production at 0.1 ug/ml after 24 hrs by ELISA; assay type: functional; outline: as §2
[23] = Antiinflammatory activity in C57BL/6 mouse DC assessed as inhibition of LPS-induced IL-6 production at 1 ug/ml after 24 hrs by ELISA; assay type: functional; outline: as §2
[24] = Antiinflammatory activity in C57BL/6 mouse DC assessed as inhibition of LPS-induced IL-6 production at 0.1 ug/ml after 24 hrs by ELISA; assay type: functional; outline: as §2
[25] = Antiinflammatory activity in C57BL/6 mouse DC assessed as inhibition of LPS-induced TNFalpha production at 1 ug/ml after 24 hrs by ELISA; assay type: functional; outline: as §2
[26] = Antiinflammatory activity in C57BL/6 mouse DC assessed as inhibition of LPS-induced TNFalpha production at 0.1 ug/ml after 24 hrs by ELISA; assay type: functional; outline: as §2
[27] = Antiinflammatory activity in C57BL/6 mouse DC assessed as inhibition of LPS-induced IP-10 production at 1 ug/ml after 24 hrs by ELISA; assay type: functional; outline: as §2
[28] = Antiinflammatory activity in C57BL/6 mouse DC assessed as inhibition of LPS-induced IP-10 production at 0.1 ug/ml after 24 hrs by ELISA; assay type: functional; outline: as §2
[29] = Mus musculus, NIH3T3, 72 h, read-out: IC50

| Structure (SMILES) | Activity (PA-1 [1]) | Activity (DU-145 [2]) | Activity (KB [3]) | Activity (SW-620 [4]) | Activity (HBL-100 [5]) | Activity (A549 [6]) | Activity (MIA PaCa-2 [7]) | Activity (K562 [8]) | Activity (ECV-304 [9]) | Activity [10] | IC50 (PA-1 [11]) [µM] | IC50 (DU-145 [12]) [µM] | IC50 (KB [13]) [µM] | IC50 (SW-620 [14]) [µM] | IC50 (HBL-100 [15]) [µM] | IC50 (A549 [16]) [µM] | IC50 (MIA PaCa-2 [17]) [µM] | IC50 (K562 [18]) [µM] | inhibition (INH) [21] [%] | inhibition (INH) [22] [%] | further results |
| --- | --- | --- | --- | --- | --- | --- | --- | --- | --- | --- | --- | --- | --- | --- | --- | --- | --- | --- | --- | --- | --- |
| C#CCn1cc(C(=O)NC(CC(=O)NC2CCCCC2)c2ccccc2)c(=O)c2cccnc21 (stereo not drawn) | inactive | inactive | inactive | inactive | inactive | inactive | inactive | inactive | inactive | Not Active |  |  |  |  |  |  |  |  |  |  |  |
| C#CCn1cc(C(=O)NC(CC(=O)Nc2ccccc2)c2ccccc2)c(=O)c2cc(F)c(Cl)nc21 (stereo not drawn) |  |  |  |  |  |  |  |  |  |  | 2.1 | 5.9 | > 10 | 5.7 | 9.3 | > 10 | 6.9 | 6.6 | 106.8 | 84.8 | IC50 (ECV-304 [19]): > 10 µM; IC50 [20, 29]: 9.7 µM; inhibition (INH) [23]: 96%; inhibition (INH) [24]: 60%; inhibition (INH) [25]: 99%; inhibition (INH) [26]: 80%; inhibition (INH) [27]: 102.4%; inhibition (INH) [28]: 17.3% |
| C#CCn1cc(C(=O)NC(C(=O)NC2CCCC2)c2ccccc2)c(=O)c2ccc(Cl)nc21 (stereo not drawn) | inactive | inactive | inactive | inactive | inactive | inactive | inactive | inactive | inactive | Not Active |  |  |  |  |  |  |  |  |  |  |  |
| C#CCn1cc(C(=O)NC(CC(=O)NC2CCCC2)c2ccccc2)c(=O)c2cccnc21 (stereo not drawn) | inactive | inactive | inactive | inactive | inactive | inactive | inactive | inactive | inactive | Not Active |  |  |  |  |  |  |  |  | 52.1 | 62.4 | inhibition (INH) [25]: 34.7%; inhibition (INH) [26]: 19.3%; inhibition (INH) [27]: 25%; inhibition (INH) [28]: 38.8% |
| C#CCn1cc(C(=O)NC(C(=O)Nc2ccccc2)c2ccccc2)c(=O)c2cc(F)c(N3CCCC3)nc21 (stereo not drawn) | inactive | inactive | inactive | inactive | inactive | inactive | inactive | inactive | inactive | Not Active |  |  |  |  |  |  |  |  |  |  |  |
| C#CCn1cc(C(=O)NC(CC(=O)Nc2ccccc2)c2ccccc2)c(=O)c2cccnc21 (stereo not drawn) |  |  |  |  |  |  |  |  |  |  | > 10 | 7.2 | > 10 | > 10 | > 10 | > 10 | > 10 | > 10 | 78.5 | 75.1 | IC50 (ECV-304 [19]): > 10 µM; IC50 ([20]; nih3t3): Not Active; inhibition (INH) [25]: 29.7%; inhibition (INH) [26]: 19.1%; inhibition (INH) [27]: 33.1%; inhibition (INH) [28]: 31.7% |
| C#CCn1cc(C(=O)NC(CC(=O)Nc2ccccn2)c2ccccc2)c(=O)c2cccnc21 (stereo not drawn) | inactive | inactive | inactive | inactive | inactive | inactive | inactive | inactive | inactive | Not Active |  |  |  |  |  |  |  |  | 50.1 | 34.1 | inhibition (INH) [23]: 74.9%; inhibition (INH) [24]: 74.4% |
| C#CCn1cc(C(=O)NC(C(=O)NC2CCCCC2)c2ccccc2)c(=O)c2cccnc21 (stereo not drawn) | inactive | inactive | inactive | inactive | inactive | inactive | inactive | inactive | inactive | Not Active |  |  |  |  |  |  |  |  |  |  |  |
| C#CCn1cc(C(=O)NC(C(=O)NC2CCCCC2)c2ccccc2)c(=O)c2ccc(Cl)nc21 (stereo not drawn) | inactive | inactive | inactive | inactive | inactive | inactive | inactive | inactive | inactive | Not Active |  |  |  |  |  |  |  |  |  |  |  |
| C#CCn1cc(C(=O)NC(CC(=O)NC2CCCC2)c2ccccc2)c(=O)c2ccc(Cl)nc21 (stereo not drawn) |  |  |  |  |  |  |  |  |  |  | 1.1 | > 10 | > 10 | 2.7 | 3.2 | 9.5 | 2.4 | 6.8 | 18.1 | 82 | IC50 (ECV-304 [19]): 7.8 µM; IC50 [20, 29]: 4.4 µM; inhibition (INH) [23]: 81.7%; inhibition (INH) [24]: 79.8% |
